The list is not random: actives were taken first. Their share in the collection is about 1.4%.
PG9 Ab binder: binders of HIV-1 gp120 antibody PG9, primary screen, biochemical, TR-FRET | HIV-1 gp120 / PG9 antibody interaction | TR-FRET gp120-PG9 antibody binding | inhibition, % at 6.7 µM | 360,000 tested, 0.43% active | AID 624416, 2012; in the data active means inhibition above about 8.5%
Rev-erbA mod: modulators of Rev-erb alpha DNA binding, primary screen, biochemical, FITC-DNA, fluorescence polarization, uHTS. 370,000 tested, 0.79% active. activity, % at 10 µM. Nuclear receptor subfamily 1 group D member 1 (Homo sapiens), P20393. Rev-erbα–FITC-DNA binding, 90 min;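 active means activity above about 14%, limit read from the data; passing the limit was not always enough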;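 further: 0% = DMSO wells with 35 nM protein and 100% = DMSO wells with 750 nM protein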
NR2E3 ag-1: NR2E3 agonists in two-hybrid cells, primary screen, cell-based, luminescence, CHO-S, Gal4-NCOR/VP16-NR2E3 | Photoreceptor-specific nuclear receptor (Homo sapiens), Q9Y5X4 | 360,000 tested, 0.35% active | inhibition of corepressor binding, % at 3.98 µM | AID 602229, 2012 | luciferase;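 active means inhibition above the mean of all tested compounds plus 3 SD, cut at about 70% in these data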;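 further: 0% = DMSO with NR2E3 transfected cells and 100% = cells lacking NR2E3 construct; higher means lower luciferase signal from less NR2E3 corepressor binding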
Target sequence (Q9Y5X4 whole entry, looked up, the tested form may be a part): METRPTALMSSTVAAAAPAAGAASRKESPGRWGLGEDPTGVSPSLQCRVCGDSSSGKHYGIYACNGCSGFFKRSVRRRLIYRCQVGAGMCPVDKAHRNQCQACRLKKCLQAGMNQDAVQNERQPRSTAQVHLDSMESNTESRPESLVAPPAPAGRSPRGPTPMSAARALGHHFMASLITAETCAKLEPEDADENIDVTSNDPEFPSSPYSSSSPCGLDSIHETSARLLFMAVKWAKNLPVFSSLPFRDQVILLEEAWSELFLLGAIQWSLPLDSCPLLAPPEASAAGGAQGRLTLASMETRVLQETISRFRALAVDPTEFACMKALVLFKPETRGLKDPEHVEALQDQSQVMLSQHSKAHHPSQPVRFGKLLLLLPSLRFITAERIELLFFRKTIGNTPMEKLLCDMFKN
NR2E3 ag-2: inhibitors of NR2E3-RetCOR corepressor binding, primary screen, NR2E3 agonist project, biochemical, TR-FRET, GST-NR2E3, biotin-RetCOR. inhibition of corepressor binding, % at 4.78 µM. AID 2300, 2010. 1536-well. 320,000 tested, 0.12% active. Photoreceptor-specific nuclear receptor (Homo sapiens), Q9Y5X4;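 active means percent inhibition above the cutoff of mean plus 3 SD of all tested compounds, set per screening campaign, cut at about 20% in these data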;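 further: 0% = DMSO wells and 100% = biotin wells as full block of FRET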
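Test system: GST-NR2E3 and biotin-RetCOR proteins | Quantity: 1.35 nM GST-tagged NR2E3 final | Medium: Tris pH 7.5 | Also added: 7 nM biotin-RetCOR | Dosing: Compound at 4.8 µM, single dose | Timing: 5 h at 4 °C | Detection: Time-resolved FRET | Read-out basis: Percent inhibition | Benchmarks: Biotin wells as high control, 0.6% DMSO wells as low control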
NR1D1 mod conf: modulators of Rev-erb alpha DNA binding, confirmation, biochemical, FITC-DNA, fluorescence polarization, single point | shares compounds with Rev-erbA mod | 90 min | activation, % at 25 µM | 3,000 tested, 61% active | AID 1259319, 2017;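 active means activation at or above a set limit, or at least 3 SD above the negative control mean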;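 further: 0% = 35 nM protein with DMSO and 100% = 750 nM protein high control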
RORg counter: modulation of RORgamma DNA binding, dose response, counter-screen for Rev-erb alpha modulator project, biochemical, fluorescence polarization, FITC-DNA; IC50, µM; shares compounds with Rev-erbA mod; AID 1259320, 2017; purified RORgamma protein-FITC-DNA binding; 910 tested, 8% active;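 active means Compounds whose fitted half-maximal concentration for disrupting protein-DNA binding is below 10 micromolar; the record names Rev-erb in its text, so the target is in doubt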
Numbers without * were called inactive; nt = not tested or not shown.

SMILES	PG9 Ab binder	Rev-erbA mod	NR2E3 ag-1	NR2E3 ag-2	NR1D1 mod conf	others
C[C@@H]1CCN(C2CC2)S(=O)(=O)c2c(cccc2N2CCC[C@@H]2C)O1	nt	6.0	nt	nt	nt
CC1(C)Cc2c(sc3nc(-c4cc5ccccc5o4)n(N)c(=O)c23)CO1	0.3	47.8*	-35.9	1.6	25.6*
CC(=O)c1c(C)[nH]c(C(=O)Nc2cc(S(=O)(=O)N3CCCCC3)ccc2C)c1C	-1.0	16.8*	-20.2	2.7	9.5
COc1ccc(OC)c(-c2csc(NC(=O)Cc3ccc(F)cc3)n2)c1	-1.1	4.8	-5.2	5.7	nt
CCOC(=O)/C(=C/C=C1\Sc2cc(OCC)c(OCC)cc2N1CC)C(C)=O	-12.4	31.7*	-12.5	-5.4	-4.7
C[C@H]1[C@@H](NC(=O)c2ccc(O)cc2)CC[C@@]23CCCN2C(=O)CCC[C@@H]13	nt	-6.8	nt	nt	nt
CCOC(=O)C1CCN(C(c2cc3ccc(C)c(C)c3[nH]c2=O)c2nnnn2C2CCCCC2)CC1 (stereo not drawn)	-1.9	68.9*	2.3	-2.2	96.9*
CC1(C(=O)NS(=O)(=O)C2CC2)CCN(C(=O)c2ccc(F)c(Cl)c2)C1 (stereo not drawn)	-2.5	14.3	-35.7	nt	nt
Nc1[nH]nc2nnc(-c3c(-c4ccccc4)nn4ccccc34)cc12	nt	-4.3	nt	nt	nt
Cc1cccc(NC(=O)c2ccc3c(Cl)c4c(nc3c2)CCCC4)n1	2.9	23.8*	-11.5	2.5	10.8
Cc1ccc(C2CC(c3cccs3)=NN2C(=O)CSc2nc(=O)n3cc(C)ccc3n2)cc1 (stereo not drawn)	-0.1	26.7*	-39.3	-2.3	18.3*
CCc1nc(SCC(=O)Nc2cc(C)ccc2OC)c2c(C)c(C)sc2n1	-0.8	18.0*	-26.0	-1.6	7.9
O=c1[nH]c2ccccc2nc1/C=C(\O)c1cccs1	-6.6	43.1*	-140.3	0.5	21.8*
O=C(CSc1nnc(-c2cccc(Cl)c2)n1Cc1ccco1)Nc1ccc2c(c1)OCO2	nt	0.1	nt	nt	nt
CC(C)NC(=O)N[C@H]1C[C@@H]2O[C@H](CO)CC[C@@H]2O[C@@H]1CCc1ccc(-c2ccccc2F)cc1	nt	5.2	nt	nt	nt
COc1ccc(-c2nnc3ccc(SCC(=O)Nc4nc5ccccc5s4)nn23)cc1OC	-0.8	45.6*	9.0	-0.2	15.5
C[C@@H]1OC(c2ccccc2)N(C)[C@H]2C[C@H]3c4[nH]c5cccc(-c6ccccc6)c5c4CCN3C[C@@H]12 (stereo partly drawn)	nt	0.8	nt	nt	nt
Clc1ccc(-n2c(SCc3cccc4ccccc34)nnc2-c2ccccn2)cc1	nt	3.1	nt	nt	nt
COc1ccccc1NC(=O)COC(=O)c1c(NC(C)=O)sc(C)c1C	-1.6	18.6*	-41.4	nt	6.1
C=CCN1C(=O)[C@@H](CC(=O)N2CCN(C(=O)OCC)CC2)[C@]2(C(=O)OC)CCCCC=C12	nt	3.8	nt	nt	nt
CCOC(=O)N1CCN(C(=O)C[C@@H]2C(=O)N(CCc3ccc(Cl)cc3)/C3=C/CCCCC[C@@]32C(=O)OCC)CC1	nt	-3.4	nt	nt	nt
CCc1sc2nc(SCC(=O)Nc3cc(C)on3)n(-c3cccc(OC)c3)c(=O)c2c1C	7.8	34.0*	-14.2	2.5	22.3*
COc1ccc(/C=C(\C#N)c2nc3ccccc3[nH]2)cc1O	-6.5	-1.3	-78.8	nt	nt
Cc1ccc2c(c1)C1CS(=O)(=O)N(C3CCCC3)CN1C2 (stereo not drawn)	nt	6.2	nt	nt	nt
N#Cc1c(N2CCOCC2)nsc1-c1ccc(C(F)(F)F)cc1	4.7	22.1*	-28.0	1.8	16.4
CCc1ccc(CCNC(=O)OC2CCC23CCC(c2ccccc2)CC3)cc1 (stereo not drawn)	nt	-0.4	nt	nt	nt
Cc1cc(OCC(=O)NCc2ccccn2)c2c(C)c(C)c(=O)oc2c1	0.5	-1.6	21.0	1.6	nt
CCn1c(=O)c(CCC(=O)NCC2CCCO2)c(C)c2c(C)nn(-c3ccc(C)cc3)c21 (stereo not drawn)	4.4	19.5*	-38.2	-1.2	2.4

From PubChem
